The values below come from ChEMBL document CHEMBL4266033, “Neolymphostin A Is a Covalent Phosphoinositide 3-Kinase (PI3K)/Mammalian Target of Rapamycin (mTOR) Dual Inhibitor That Employs an Unusual Electrophilic Vinylogous Ester” (J Med Chem, 2018).

The structures appear in SMILES notation. pIC50, pKd: −log10 of the molar value. Calls of active or inactive are those of the source. No cut-off for these calls is given here.

Experiment [1] has as its system Panel NCI-60 (60 carcinoma cell lines). The experiment is described as follows: Growth inhibition of human NCI60 cells after 48 hrs by sulforhodamine B assay. Type of experiment: functional. The essentials:
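NCI 60-cell line panel (leukemia, NSCLC, colon, CNS, melanoma, ovarian, renal, prostate, breast). 5-point dose-response curves with top concentration 50 µM. GI50, TGI and LC50 were calculated from the curves.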

Experiment [2] deals with Tyrosine-protein kinase Lck (Homo sapiens, UniProt P06239). The experiment is described as follows: Binding affinity to human LCK after 1 hr by KINOMEscan assay.
For experiment [3], the target named is T1, Serine/threonine-protein kinase PLK4 (Homo sapiens) (UniProt O00444).
T1 sequence (whole entry): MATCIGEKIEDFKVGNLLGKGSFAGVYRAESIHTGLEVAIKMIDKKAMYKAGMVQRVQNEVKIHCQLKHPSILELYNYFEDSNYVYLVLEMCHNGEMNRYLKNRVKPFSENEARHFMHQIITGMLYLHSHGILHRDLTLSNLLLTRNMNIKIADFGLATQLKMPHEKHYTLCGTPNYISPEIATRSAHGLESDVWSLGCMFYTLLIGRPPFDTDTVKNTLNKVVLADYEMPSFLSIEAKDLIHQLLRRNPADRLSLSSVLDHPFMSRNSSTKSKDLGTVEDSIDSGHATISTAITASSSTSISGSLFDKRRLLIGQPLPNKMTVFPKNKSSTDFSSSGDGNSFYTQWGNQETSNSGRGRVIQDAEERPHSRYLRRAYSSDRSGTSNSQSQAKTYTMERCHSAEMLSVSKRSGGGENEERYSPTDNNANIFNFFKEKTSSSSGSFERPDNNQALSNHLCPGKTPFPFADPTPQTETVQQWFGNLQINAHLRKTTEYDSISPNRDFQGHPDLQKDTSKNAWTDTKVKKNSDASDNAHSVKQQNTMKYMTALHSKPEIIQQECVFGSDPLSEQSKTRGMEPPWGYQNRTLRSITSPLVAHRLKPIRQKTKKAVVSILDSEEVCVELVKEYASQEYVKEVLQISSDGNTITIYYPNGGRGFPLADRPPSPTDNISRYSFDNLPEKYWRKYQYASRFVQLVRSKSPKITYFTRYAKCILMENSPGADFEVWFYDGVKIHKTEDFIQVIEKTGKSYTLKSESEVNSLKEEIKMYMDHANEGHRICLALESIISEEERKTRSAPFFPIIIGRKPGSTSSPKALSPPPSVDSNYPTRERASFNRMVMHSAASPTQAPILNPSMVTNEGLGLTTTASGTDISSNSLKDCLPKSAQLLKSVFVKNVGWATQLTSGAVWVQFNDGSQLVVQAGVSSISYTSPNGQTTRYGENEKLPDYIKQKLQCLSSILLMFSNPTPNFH
The experiment can be described thus: Binding affinity to human PLK4 at 1 uM after 1 hr by KINOMEscan assay.

Experiment [4] addresses T2, Phosphatidylinositol 4,5-bisphosphate 3-kinase catalytic subunit gamma isoform (Homo sapiens, UniProt P48736). The experiment is described as follows: Binding affinity to human PI3Kgamma equilibrate for 6 hrs by scan-kinetic platform assay. The gist of the method:
(§1)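 scanKINETIC format on PI3Kα and PI3Kγ. […] Arm C: equilibrated 1 h. Arm B: equilibrated 1 h, diluted 30-fold, then re-equilibrated. Arm D: diluted immediately, then equilibrated. Kd compared with and without the dilution step to judge reversibility.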

The nature of experiment [5]: Inhibition of PI3K in human HeLa cells assessed as reduction in EGF-stimulated AKT phosphorylation at S473 preincubated for 10 mins followed by EGF stimulation measured after 5 mins by Western blot analysis. Type of experiment: cell-based. The essentials:
(§2)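 HeLa cells were serum-starved overnight, pretreated with compound for 10 min, then stimulated with 10 ng mL-1 EGF for 5 min. Lysis was in boiling SDS sample buffer, with protein quantified at 660 nm. Equal protein was resolved by SDS-PAGE and Western blotted for pEGFR Tyr1068, pAKT Ser473/Thr308, and pERK1/2 Thr202/Tyr204 with total proteins and GAPDH, detected by ECL.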

For experiment [6], the target named is T2, Phosphatidylinositol 4,5-bisphosphate 3-kinase catalytic subunit gamma isoform. The experiment is described as follows: Binding affinity to human PI3Kgamma equilibrate for 1 hr followed by 30 fold dilution and re-equilibrate for 5 hrs by scan-kinetic platform assay. The gist of the method:
as §1

Experiment [7] concerns the target Phosphatidylinositol 4,5-bisphosphate 3-kinase catalytic subunit beta isoform (Homo sapiens, UniProt P42338). The experiment can be described thus: Binding affinity to human PI3Kbeta after 1 hr by KINOMEscan assay.
In experiment [8] the target is Mitogen-activated protein kinase 9 (Homo sapiens) (UniProt P45984). The experiment is described as follows: Binding affinity to human JNK2 at 1 uM after 1 hr by KINOMEscan assay.
Experiment [9] has as its target PI3-kinase p110-alpha/p85-alpha (Homo sapiens) (UniProt P27986+P42336). The experiment can be described thus: Binding affinity to PI3Kalpha/p85alpha (unknown origin) assessed as covalent modification at Lys802 residue at 4 uM measured for 3/300 secs by hydrogen-deuterium exchange mass spectrometry. The format is protein-complex assay. The essentials:
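PI3Kα (p110α/p85α) preincubated 30 min at 2 μM with 4 μM inhibitor or DMSO (5% final). Diluted to 0.4 μM in 50 μL for deuterium exchange at 3 s on ice and 300 s at 20 °C. Quenched with ice-cold 2 M guanidine-HCl/3% formic acid, then UPLC-TOF-MS. Peptide changes >5% and >0.4 Da with paired t-test p<0.01 taken as significant.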

For experiment [10], the target named is T3, Phosphatidylinositol 4,5-bisphosphate 3-kinase catalytic subunit alpha isoform (Homo sapiens, UniProt P42336). The experiment is described as follows: Binding affinity to human PI3Kalpha diluted 30 fold and equilibrate for 6 hrs by scan-kinetic platform assay. The essentials:
as §1

The target in experiment [11] is T2, Phosphatidylinositol 4,5-bisphosphate 3-kinase catalytic subunit gamma isoform. The experiment is described as follows: Binding affinity to human PI3Kgamma after 1 hr by KINOMEscan assay.
Experiment [12] addresses T3, Phosphatidylinositol 4,5-bisphosphate 3-kinase catalytic subunit alpha isoform. The experiment is described as follows: Binding affinity to human PI3Kalpha after 1 hr by KINOMEscan assay.
Experiment [13] in a line: Inhibition of PI3K in human HeLa cells assessed as reduction in EGF-stimulated AKT phosphorylation at T308 preincubated for 10 mins followed by EGF stimulation measured after 5 mins by Western blot analysis. Type of experiment: cell-based. The essentials: as §2
The target in experiment [14] is Mitogen-activated protein kinase 10 (Homo sapiens) (UniProt P53779). The experiment can be described thus: Binding affinity to human JNK3 at 1 uM after 1 hr by KINOMEscan assay.
Experiment [15] has as its target T2, Phosphatidylinositol 4,5-bisphosphate 3-kinase catalytic subunit gamma isoform. The experiment can be described thus: Binding affinity to human PI3Kgamma equilibrate for 1 hr by scan-kinetic platform assay. The gist of the method: as §1
Experiment [16] addresses Mitogen-activated protein kinase 8 (Homo sapiens) (UniProt P45983). The experiment is described as follows: Binding affinity to human JNK1 at 1 uM after 1 hr by KINOMEscan assay.
Experiment [17] deals with T2, Phosphatidylinositol 4,5-bisphosphate 3-kinase catalytic subunit gamma isoform. The experiment is described as follows: Binding affinity to human PI3Kgamma diluted 30 fold and equilibrate for 6 hrs by scan-kinetic platform assay. The essentials: as §1
Experiment [18] addresses T3, Phosphatidylinositol 4,5-bisphosphate 3-kinase catalytic subunit alpha isoform. The experiment can be described thus: Binding affinity to human PI3Kalpha equilibrate for 1 hr by scan-kinetic platform assay. The essentials:
as §1

T3 sequence (P42336 whole entry, canonical isoform): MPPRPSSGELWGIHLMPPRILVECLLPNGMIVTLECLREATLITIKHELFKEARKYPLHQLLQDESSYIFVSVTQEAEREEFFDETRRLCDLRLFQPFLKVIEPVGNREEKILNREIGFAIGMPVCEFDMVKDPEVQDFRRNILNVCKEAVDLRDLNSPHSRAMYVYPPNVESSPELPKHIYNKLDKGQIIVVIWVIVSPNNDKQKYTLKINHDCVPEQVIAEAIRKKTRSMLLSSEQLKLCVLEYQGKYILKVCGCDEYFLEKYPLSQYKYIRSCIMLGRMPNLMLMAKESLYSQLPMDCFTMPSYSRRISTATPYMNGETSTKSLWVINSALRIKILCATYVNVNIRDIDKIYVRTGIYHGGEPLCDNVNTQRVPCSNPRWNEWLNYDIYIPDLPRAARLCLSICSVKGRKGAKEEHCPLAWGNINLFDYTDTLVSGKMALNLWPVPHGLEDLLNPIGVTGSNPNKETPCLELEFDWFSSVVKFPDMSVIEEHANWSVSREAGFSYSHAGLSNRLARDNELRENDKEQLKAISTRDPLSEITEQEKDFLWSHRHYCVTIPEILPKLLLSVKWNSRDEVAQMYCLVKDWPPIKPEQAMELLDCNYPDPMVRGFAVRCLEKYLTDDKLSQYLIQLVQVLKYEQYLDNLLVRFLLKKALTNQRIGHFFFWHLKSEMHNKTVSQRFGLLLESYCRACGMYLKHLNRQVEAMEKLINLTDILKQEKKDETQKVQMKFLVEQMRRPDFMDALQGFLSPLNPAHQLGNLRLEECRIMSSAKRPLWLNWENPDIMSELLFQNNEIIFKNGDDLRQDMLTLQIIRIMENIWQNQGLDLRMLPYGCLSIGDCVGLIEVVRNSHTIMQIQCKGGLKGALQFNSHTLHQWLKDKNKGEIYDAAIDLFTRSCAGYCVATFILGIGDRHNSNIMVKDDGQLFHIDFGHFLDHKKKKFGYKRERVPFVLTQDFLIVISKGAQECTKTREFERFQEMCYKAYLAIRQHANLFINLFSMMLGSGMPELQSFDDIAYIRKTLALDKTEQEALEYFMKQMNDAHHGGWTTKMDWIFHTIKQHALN
T2 sequence (P48736 whole entry, canonical isoform): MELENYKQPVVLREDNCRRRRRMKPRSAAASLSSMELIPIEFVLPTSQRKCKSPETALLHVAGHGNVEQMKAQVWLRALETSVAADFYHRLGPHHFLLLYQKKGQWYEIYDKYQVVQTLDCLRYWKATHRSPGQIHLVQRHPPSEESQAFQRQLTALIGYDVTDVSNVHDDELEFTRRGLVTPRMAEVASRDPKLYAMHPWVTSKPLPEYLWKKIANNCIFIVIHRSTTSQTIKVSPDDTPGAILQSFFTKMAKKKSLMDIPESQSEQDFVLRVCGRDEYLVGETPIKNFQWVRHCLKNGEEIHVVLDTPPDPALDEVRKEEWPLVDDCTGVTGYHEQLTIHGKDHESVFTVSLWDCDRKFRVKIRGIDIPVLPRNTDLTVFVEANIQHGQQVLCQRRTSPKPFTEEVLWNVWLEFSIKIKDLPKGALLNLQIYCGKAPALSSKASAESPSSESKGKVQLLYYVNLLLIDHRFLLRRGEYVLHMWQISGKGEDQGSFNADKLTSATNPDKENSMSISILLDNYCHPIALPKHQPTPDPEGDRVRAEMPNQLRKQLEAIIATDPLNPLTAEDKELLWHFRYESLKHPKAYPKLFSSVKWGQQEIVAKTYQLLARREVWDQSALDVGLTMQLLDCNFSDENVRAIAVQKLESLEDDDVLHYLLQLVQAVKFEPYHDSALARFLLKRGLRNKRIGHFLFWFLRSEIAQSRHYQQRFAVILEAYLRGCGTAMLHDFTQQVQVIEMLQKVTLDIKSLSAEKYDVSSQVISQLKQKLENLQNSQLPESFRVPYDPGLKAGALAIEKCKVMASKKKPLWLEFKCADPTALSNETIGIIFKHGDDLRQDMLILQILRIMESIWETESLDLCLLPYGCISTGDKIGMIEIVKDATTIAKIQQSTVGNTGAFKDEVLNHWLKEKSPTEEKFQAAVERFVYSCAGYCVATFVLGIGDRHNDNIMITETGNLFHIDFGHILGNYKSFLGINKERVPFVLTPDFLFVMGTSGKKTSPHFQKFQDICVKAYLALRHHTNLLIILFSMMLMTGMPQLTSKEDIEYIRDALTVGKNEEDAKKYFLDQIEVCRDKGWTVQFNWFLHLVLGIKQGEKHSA
Chain of Mitogen-activated protein kinase 9 (Homo sapiens) (P45984 whole entry, looked up): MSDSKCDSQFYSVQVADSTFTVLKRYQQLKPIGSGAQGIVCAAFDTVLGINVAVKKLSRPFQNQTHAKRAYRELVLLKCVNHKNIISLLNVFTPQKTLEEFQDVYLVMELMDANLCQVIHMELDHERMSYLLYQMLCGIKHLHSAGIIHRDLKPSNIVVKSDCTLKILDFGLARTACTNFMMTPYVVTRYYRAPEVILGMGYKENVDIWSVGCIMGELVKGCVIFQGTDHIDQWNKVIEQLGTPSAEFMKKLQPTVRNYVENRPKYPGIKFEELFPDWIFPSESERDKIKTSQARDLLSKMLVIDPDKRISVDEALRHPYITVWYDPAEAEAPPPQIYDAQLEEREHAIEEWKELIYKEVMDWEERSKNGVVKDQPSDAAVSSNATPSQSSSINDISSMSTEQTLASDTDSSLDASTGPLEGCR
Chain of Tyrosine-protein kinase Lck (P06239 whole entry): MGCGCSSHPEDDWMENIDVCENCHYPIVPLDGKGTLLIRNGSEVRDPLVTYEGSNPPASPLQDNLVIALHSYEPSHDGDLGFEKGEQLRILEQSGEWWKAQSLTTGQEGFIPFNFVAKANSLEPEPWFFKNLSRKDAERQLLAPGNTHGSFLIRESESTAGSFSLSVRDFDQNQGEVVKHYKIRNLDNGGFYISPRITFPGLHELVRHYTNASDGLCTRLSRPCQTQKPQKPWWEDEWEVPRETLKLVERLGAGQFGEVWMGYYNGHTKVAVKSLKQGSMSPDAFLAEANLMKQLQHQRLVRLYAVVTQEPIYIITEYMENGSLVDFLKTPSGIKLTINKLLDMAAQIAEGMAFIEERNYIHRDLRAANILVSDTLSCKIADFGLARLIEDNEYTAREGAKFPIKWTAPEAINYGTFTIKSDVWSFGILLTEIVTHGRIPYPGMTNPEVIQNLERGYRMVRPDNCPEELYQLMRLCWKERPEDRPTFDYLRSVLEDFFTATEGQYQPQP
Chain of Mitogen-activated protein kinase 10 (Homo sapiens) (P53779 whole entry, canonical isoform): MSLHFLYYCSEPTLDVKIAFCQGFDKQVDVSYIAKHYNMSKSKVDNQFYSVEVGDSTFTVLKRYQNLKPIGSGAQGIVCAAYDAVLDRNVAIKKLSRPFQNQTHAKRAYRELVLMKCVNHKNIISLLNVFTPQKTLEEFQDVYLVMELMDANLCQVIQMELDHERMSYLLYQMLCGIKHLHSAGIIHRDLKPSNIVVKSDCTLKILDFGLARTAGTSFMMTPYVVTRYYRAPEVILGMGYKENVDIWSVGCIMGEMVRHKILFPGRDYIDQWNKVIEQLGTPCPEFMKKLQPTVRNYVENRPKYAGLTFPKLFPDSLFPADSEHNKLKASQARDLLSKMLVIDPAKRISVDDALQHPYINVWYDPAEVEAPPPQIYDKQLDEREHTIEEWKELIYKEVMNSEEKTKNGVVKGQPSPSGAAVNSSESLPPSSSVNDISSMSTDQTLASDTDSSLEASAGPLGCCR
Chain of Mitogen-activated protein kinase 8 (Homo sapiens) (P45983 whole entry, canonical isoform): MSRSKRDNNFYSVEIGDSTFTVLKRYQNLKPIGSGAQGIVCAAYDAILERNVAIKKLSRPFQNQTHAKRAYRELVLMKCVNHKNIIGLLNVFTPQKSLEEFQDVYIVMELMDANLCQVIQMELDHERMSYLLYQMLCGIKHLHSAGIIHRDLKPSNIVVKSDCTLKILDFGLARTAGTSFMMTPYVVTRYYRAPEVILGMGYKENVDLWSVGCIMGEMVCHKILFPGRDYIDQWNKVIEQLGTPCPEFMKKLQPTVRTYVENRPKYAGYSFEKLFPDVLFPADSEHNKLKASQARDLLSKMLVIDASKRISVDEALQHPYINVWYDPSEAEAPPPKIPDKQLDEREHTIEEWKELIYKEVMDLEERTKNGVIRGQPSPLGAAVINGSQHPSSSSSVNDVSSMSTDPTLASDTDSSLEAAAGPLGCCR
Chain of Phosphatidylinositol 4,5-bisphosphate 3-kinase catalytic subunit beta isoform (P42338 whole entry, canonical isoform): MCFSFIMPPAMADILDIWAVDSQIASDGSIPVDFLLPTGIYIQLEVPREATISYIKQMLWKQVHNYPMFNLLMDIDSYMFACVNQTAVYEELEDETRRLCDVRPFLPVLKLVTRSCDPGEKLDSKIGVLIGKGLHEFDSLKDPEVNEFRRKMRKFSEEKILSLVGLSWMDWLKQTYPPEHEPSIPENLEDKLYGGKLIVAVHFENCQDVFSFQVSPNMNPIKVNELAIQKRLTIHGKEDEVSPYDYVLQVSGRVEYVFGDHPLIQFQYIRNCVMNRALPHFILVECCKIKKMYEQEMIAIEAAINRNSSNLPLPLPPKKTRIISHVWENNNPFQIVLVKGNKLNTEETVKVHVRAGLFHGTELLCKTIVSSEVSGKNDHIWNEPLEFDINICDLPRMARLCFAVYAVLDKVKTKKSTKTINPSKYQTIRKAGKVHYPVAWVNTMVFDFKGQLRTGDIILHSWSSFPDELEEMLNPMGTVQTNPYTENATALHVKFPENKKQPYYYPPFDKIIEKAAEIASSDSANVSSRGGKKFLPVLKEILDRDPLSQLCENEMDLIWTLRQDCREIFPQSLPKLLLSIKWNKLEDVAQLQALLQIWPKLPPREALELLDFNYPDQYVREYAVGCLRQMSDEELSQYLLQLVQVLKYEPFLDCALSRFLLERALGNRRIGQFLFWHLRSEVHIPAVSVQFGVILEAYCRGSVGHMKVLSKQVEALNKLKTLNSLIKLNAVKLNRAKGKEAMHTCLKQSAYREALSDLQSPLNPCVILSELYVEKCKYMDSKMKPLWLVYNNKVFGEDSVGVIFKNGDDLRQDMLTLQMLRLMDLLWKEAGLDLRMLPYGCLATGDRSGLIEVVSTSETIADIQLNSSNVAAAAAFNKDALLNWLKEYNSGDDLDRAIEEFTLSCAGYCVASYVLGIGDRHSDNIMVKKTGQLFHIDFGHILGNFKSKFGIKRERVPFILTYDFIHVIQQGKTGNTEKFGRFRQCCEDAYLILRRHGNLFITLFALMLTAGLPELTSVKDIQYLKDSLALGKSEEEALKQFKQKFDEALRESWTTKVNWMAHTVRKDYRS

The molecule `CO/C=C/C(=O)c1cc2c3c(c(N)cc(NC(=O)C(C)C)c3n1)N=C2` displayed a GI50 in [1] of 6 to 840 nM. Further, the pKd is 5.34 in [2]; 8.70 to 8.72 in experiment [4]; 8.14 to 8.36 in experiment [6]; 8.24 in [7]; 7.70 to 7.74 in experiment [10]; 8.46 in experiment [11]. Further, the pKd in [12] was 9.06; in experiment [15], 8.48 to 8.70; in experiment [17], 7.00 to 7.10; in experiment [18] it was 9.17 to 9.19. The result in [3], in experiment [8], in experiment [9], in experiment [14] and in [16] was Active. Moreover, the pIC50 in experiment [5] and in experiment [13] was 8.52 throughout.
